Test results from ChEMBL document CHEMBL3872225, “Synthesis, binding assays, cytotoxic activity and docking studies of benzimidazole and benzothiophene derivatives with selective affinity for the CB2 cannabinoid receptor” (Eur J Med Chem, 2016).
pIC50, pKi: −log10 of the molar value.

Legend:
[1] = target: Cannabinoid receptor 1 (Homo sapiens, UniProt P21554); assay: Displacement of [3H]CP-55940 from human recombinant CB1 receptor expressed in HEK293 cell membranes incubated for 1.5 hrs
Procedure, shortened: (§1)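 Membranes from HEK-293 cells overexpressing human CB1 or CB2 incubated with increasing compound concentrations and 0.5 nM [3H]CP-55,940 at 30 °C for 1.5 h. […] Selectivity index is Ki CB1/Ki CB2.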

[2] = target: Cannabinoid receptor 1 (CB1) (Homo sapiens, UniProt P21554); assay: Displacement of [3H]CP-55940 from human recombinant CB1 receptor expressed in HEK293 cell membranes at 1 uM incubated for 1.5 hrs relative to control; settings: probe [3H]CP-55940
Cannabinoid receptor 1 (CB1), sequence (P21554 whole entry): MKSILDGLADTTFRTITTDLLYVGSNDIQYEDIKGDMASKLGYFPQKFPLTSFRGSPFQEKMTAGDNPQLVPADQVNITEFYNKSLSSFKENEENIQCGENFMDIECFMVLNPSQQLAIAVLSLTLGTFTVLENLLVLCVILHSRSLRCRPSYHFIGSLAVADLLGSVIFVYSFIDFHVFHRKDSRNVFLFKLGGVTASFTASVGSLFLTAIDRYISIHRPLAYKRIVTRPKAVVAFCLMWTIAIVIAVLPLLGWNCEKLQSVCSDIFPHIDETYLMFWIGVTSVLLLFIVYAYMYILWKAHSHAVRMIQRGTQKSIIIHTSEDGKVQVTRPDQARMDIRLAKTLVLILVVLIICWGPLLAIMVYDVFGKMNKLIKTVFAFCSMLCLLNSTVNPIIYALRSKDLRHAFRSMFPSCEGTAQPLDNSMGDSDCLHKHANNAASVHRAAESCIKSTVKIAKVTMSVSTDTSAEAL
Procedure, shortened: (§2)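 Single-point screen on HEK-293 membranes overexpressing human CB1 or CB2. […] Compounds displacing more than 50% at 1 μM went on to full curves.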

[3] = target: T1, Cannabinoid receptor 2 (Homo sapiens, UniProt P34972); assay: Displacement of [3H]CP-55940 from human recombinant CB2 receptor expressed in HEK293 cell membranes at 1 uM incubated for 1.5 hrs relative to control; procedure, shortened: as §2
T1 sequence (P34972 whole entry): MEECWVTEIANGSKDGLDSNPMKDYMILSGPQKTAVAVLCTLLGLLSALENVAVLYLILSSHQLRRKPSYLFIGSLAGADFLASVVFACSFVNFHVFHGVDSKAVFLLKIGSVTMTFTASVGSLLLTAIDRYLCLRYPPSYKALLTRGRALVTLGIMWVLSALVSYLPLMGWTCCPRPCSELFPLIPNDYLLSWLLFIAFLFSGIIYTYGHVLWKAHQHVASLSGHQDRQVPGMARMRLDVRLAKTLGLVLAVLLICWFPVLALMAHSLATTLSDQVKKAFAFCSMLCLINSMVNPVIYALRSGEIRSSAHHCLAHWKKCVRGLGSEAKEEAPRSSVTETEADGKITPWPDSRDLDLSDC

[4] = target: T1, Cannabinoid receptor 2; assay: Displacement of [3H]CP-55940 from human recombinant CB2 receptor expressed in HEK293 cell membranes incubated for 1.5 hrs; procedure, shortened: as §1
[5] = species on record: Homo sapiens; assay: Selectivity index, ratio of Ki for displacement of [3H]CP-55940 from human recombinant CB1 receptor to Ki for displacement of [3H]CP-55940 from human recombinant CB2 receptor; procedure, shortened: as §1
[6] = Cytotoxicity against human HeLa cells assessed as reduction in cell viability measured after 72 hrs by MTT assay; type: functional, cell-based
Procedure, shortened: (§3)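 Cells kept in RPMI 1640 with 5% FBS, penicillin/streptomycin, 37 °C, 5% CO2. Seeded at 10,000 cells/well, then exposed to compounds at 0.001–10 μM in 5% FBS-RPMI for 72 h at 37 °C. MTT added for 4 h, formazan dissolved overnight in 10% SDS/0.1 mM HCl, absorbance read at 570 nm. […] Etoposide as positive control.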

[7] = Cytotoxicity against resistant human HCT116 cells assessed as reduction in cell viability measured after 72 hrs by MTT assay; type: functional, cell-based; settings: HCT-116, 72 h; procedure, shortened: as §3
[8] = Cytotoxicity against African green monkey Vero cells assessed as reduction in cell viability measured after 72 hrs by MTT assay; type: toxicity, cell-based; settings: Chlorocebus sabaeus (African green monkey); procedure, shortened: as §3
[9] = Cytotoxicity against human HL60 cells assessed as reduction in cell viability measured after 72 hrs by MTT assay; type: functional, cell-based; settings: HL-60, 72 h; procedure, shortened: as §3
[10] = Cytotoxicity against human H1975-1 cells assessed as reduction in cell viability measured after 72 hrs by MTT assay; type: functional, cell-based; procedure, shortened: as §3

Cannabinoid receptor 1, sequence (P21554 whole entry): as the sequence (P21554 whole entry) above

SMILES	pIC50 [1]	pKi [1]	inhibition at 1.5 h, 1 µM [2]	inhibition [3]	pIC50 [4]	pKi [4]	Ratio Ki [5]	pIC50 [6]	pIC50 [7]	IC50 at 72 h [8]	pIC50 [9]	pIC50 [10]
O=C(c1cccc2ccccc12)n1c(C2CCCC2)nc2ccccc21	< 5.00	< 5.00	> 50%	> 50%	5.54	6.15	> 14	< 5.00	< 5.00	> 10 µM	6.97	< 5.00
CC(C)Cc1nc2ccccc2n1C(=O)c1cccc2ccccc12	< 5.00	< 5.00	> 50%	> 50%	6.30	7.00	> 100	< 5.00	5.66	> 10 µM	7.03	< 5.00
COc1ccc(C(=O)n2c(C3CCC3)nc3ccccc32)cc1	< 5.00	< 5.00	> 50%	> 50%	5.44	6.05	> 11	< 5.00	< 5.00	> 10 µM	7.33	< 5.00
COc1ccc(Cn2c(-c3ccc(OC)cc3)nc3ccccc32)cc1	< 5.00	< 5.00	> 50%	> 50%	5.57	6.15	> 14	5.51	5.76	> 10 µM	7.24	< 5.00
CCc1sc2ccccc2c1C(=O)c1ccc(OC)cc1	< 5.00	< 5.00	> 50%	> 50%	5.18	5.80	> 6.2	< 5.00	< 5.00	> 10 µM	7.34	< 5.00
COc1ccc(C(=O)n2c(C3CCCC3)nc3ccccc32)cc1	< 5.00	< 5.00	> 50%	> 50%	5.66	6.30	> 20	< 5.00	< 5.00	> 10 µM	7.12	< 5.00
O=C(c1cccc2ccccc12)n1c(C2CCCCC2)nc2ccccc21	5.31	5.54	> 50%	> 50%	5.77	6.40	7.25	< 5.00	5.52	> 10 µM	6.66	< 5.00
CCc1sc2ccccc2c1C(=O)c1cccc2ccccc12	5.08	5.29	> 50%	> 50%	5.54	6.15	7.28	< 5.00	< 5.00	> 10 µM	7.00	< 5.00
CCCCCc1sc2ccccc2c1C(=O)c1ccc(OC)cc1	< 5.00	< 5.00	> 50%	> 50%	5.92	6.52	> 33	< 5.00	< 5.00	> 10 µM	7.08	< 5.00
COc1ccc(C(=O)n2c(C(C)(C)C)nc3ccccc32)cc1	< 5.00	< 5.00	> 50%	> 50%	5.62	6.22	> 16.7	< 5.00	7.70	> 10 µM	7.26	< 5.00
COc1ccc(C(=O)n2c(C(C)C)nc3ccccc32)cc1	< 5.00	< 5.00	> 50%	> 50%	5.49	6.10	> 12.5	< 5.00	6.72	> 10 µM	6.20	< 5.00
